Common to all, as to assay type: functional
Experiment [1] relates to Streptococcus pyogenes. Put plainly: Compounds were evaluated in vivo for antibacterial activity for mouse protection against Streptococcus pyogenes C 203 after oral administration. The following applies: Streptococcus pyogenes, C 203, po; read-out: PD50.
For experiment [2], the system named is Providencia rettgeri. Put plainly: Minimum inhibitory concentration was evaluated in vitro against Providencia rettgeri M1771. The following applies: Providencia rettgeri; read-out: MIC. The essentials:
(§1)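 Standard microtitration broth assay against a panel of 10 Gram-positive and Gram-negative organisms. MIC read in µg/mL and averaged over multiple experiments.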

Experiment [3] deals with Klebsiella pneumoniae. Put plainly: Minimum inhibitory concentration was evaluated in vitro against Klebsiella pneumoniae MGH2. The following applies: Klebsiella pneumoniae; read-out: MIC. The essentials: as §1
Experiment [4] deals with Staphylococcus aureus. Put plainly: Minimum inhibitory concentration was evaluated in vitro against Staphylococcus aureus H 228. The following applies: Staphylococcus aureus; read-out: MIC. The method in brief: as §1
Experiment [5] deals with Escherichia coli. The experiment is described as follows: Antibacterial activity in vitro against Escherichia coli Vogel. The following applies: Escherichia coli; read-out: MIC. The method in brief: as §1
The subject of experiment [6] is Streptococcus pyogenes. Put plainly: Antibacterial activity measured as mouse protection against Streptococcus pyogenes C 203 after subcutaneous administration. The following applies: Streptococcus pyogenes, C 203, sc; read-out: PD50.
Experiment [7] concerns Staphylococcus aureus. Put plainly: Minimum inhibitory concentration was evaluated in vitro against Staphylococcus aureus UC 76. The following applies: Staphylococcus aureus; read-out: MIC. The essentials: as §1
Experiment [8] relates to Pseudomonas aeruginosa. The experiment is described as follows: Minimum inhibitory concentration was evaluated in vitro against Pseudomonas aeruginosa UI-18. The following applies: Pseudomonas aeruginosa; read-out: MIC. The method in brief: as §1
Experiment [9] has as its system Enterococcus faecalis. Put plainly: Minimum inhibitory concentration was evaluated in vitro against Enterococcus faecalis MGH-2. The following applies: Enterococcus faecalis; read-out: MIC. The method in brief: as §1
Experiment [10] concerns Streptococcus pneumoniae. The experiment is described as follows: Minimum inhibitory concentration was evaluated in vitro against Streptococcus pneumoniae SV-1. The following applies: Streptococcus pneumoniae; read-out: MIC. The essentials:
as §1

Experiment [11] has as its system Streptococcus pyogenes. Put plainly: Minimum inhibitory concentration was evaluated in vitro against Streptococcus pyogenes C 203. The following applies: Streptococcus pyogenes; read-out: MIC. The essentials:
as §1

In experiment [12] the test system is Enterobacter cloacae. The experiment is described as follows: Minimum inhibitory concentration in vitro against Enterobacter cloacae MA 2646. The following applies: Enterobacter cloacae; read-out: MIC.

Converted amounts (≈) assume the structure as drawn.

On to `NCC1CCN(c2nc3c(cc2F)c(=O)c(C(=O)O)cn3-c2ccc(F)cc2F)C1` (configuration not stated), for which the values for the ED50 in [1] and in [6] were 10 mg/kg and 1 mg/kg, respectively. The MIC was determined as 0.2 mg/L (≈ 0.478 µM) in experiment [2]; 0.1 mg/L (≈ 0.239 µM) in [3]; 0.05 mg/L (≈ 0.12 µM) in experiment [4]; 0.05 mg/L (≈ 0.12 µM) in [5]; 0.013 mg/L (≈ 0.0311 µM) in [7]; 0.4 mg/L (≈ 0.956 µM) in [8]. Moreover, the MIC is 0.025 mg/L (≈ 0.0598 µM) in experiment [9], 0.025 mg/L (≈ 0.0598 µM) in experiment [10], 0.025 mg/L (≈ 0.0598 µM) in experiment [11] and 0.05 mg/L (≈ 0.12 µM) in experiment [12].
For the molecule `CCN[C@H](C)[C@@H]1CCN(c2cc3c(cc2F)c(=O)c(C(=O)O)cn3C2CC2)C1`, the MIC in [2] was found to be 0.8 mg/L (≈ 2.06 µM); in experiment [3] it was 0.4 mg/L (≈ 1.03 µM); in experiment [4], 0.1 mg/L (≈ 0.258 µM); in [5], 0.2 mg/L (≈ 0.516 µM); in experiment [7], 0.025 mg/L (≈ 0.0645 µM); in experiment [8], 6.3 mg/L (≈ 16.3 µM). Further, the MIC in experiment [9] was 0.1 mg/L (≈ 0.258 µM); in experiment [10], 0.05 mg/L (≈ 0.129 µM); in experiment [11] it was 0.05 mg/L (≈ 0.129 µM); in [12], 0.2 mg/L (≈ 0.516 µM).
For `COc1c(N2CC[C@@H]([C@H](C)N)C2)c(F)cc2c(=O)c(C(=O)O)cn(C3CC3)c12`, the MIC in experiment [2] stood at 0.4 mg/L (≈ 1.03 µM); in experiment [3], 0.4 mg/L (≈ 1.03 µM); in experiment [4] it was 0.05 mg/L (≈ 0.128 µM); in experiment [5], 0.4 mg/L (≈ 1.03 µM); in [7], 0.013 mg/L (≈ 0.0334 µM); in experiment [8] it was 1.6 mg/L (≈ 4.11 µM). Moreover, the MIC in experiment [9] was determined as 0.05 mg/L (≈ 0.128 µM); in experiment [10], 0.025 mg/L (≈ 0.0642 µM); in experiment [11] it was 0.025 mg/L (≈ 0.0642 µM); in [12], 0.8 mg/L (≈ 2.05 µM). The ED50 in experiment [6] stood at 6 mg/kg.
`CN[C@H](C)[C@@H]1CCN(c2c(F)cc3c(=O)c(C(=O)O)cn(C4CC4)c3c2C(F)(F)F)C1`: the ED50 in [1] was determined as 3 mg/kg; in [6] it was 2 mg/kg. Moreover, the MIC came out at 3.1 mg/L (≈ 7.02 µM) in experiment [2]; 1.6 mg/L (≈ 3.62 µM) in experiment [3]; 0.05 mg/L (≈ 0.113 µM) in experiment [4]; 0.2 mg/L (≈ 0.453 µM) in [5]; 0.025 mg/L (≈ 0.0566 µM) in [7]; 6.3 mg/L (≈ 14.3 µM) in experiment [8]. Besides, the MIC in experiment [9] is 0.1 mg/L (≈ 0.227 µM); in experiment [10], 0.05 mg/L (≈ 0.113 µM); in [11] it was 0.05 mg/L (≈ 0.113 µM); in experiment [12], 0.4 mg/L (≈ 0.906 µM).
Turning to `C[C@@H](N)[C@@H]1CCN(c2nc3c(cc2F)c(=O)c(C(=O)O)cn3-c2ccc(F)cc2F)C1`, the MIC was determined as 0.4 mg/L (≈ 0.925 µM) in experiment [2]; 0.2 mg/L (≈ 0.463 µM) in experiment [3]; 0.1 mg/L (≈ 0.231 µM) in [4]; 0.1 mg/L (≈ 0.231 µM) in experiment [5]; 0.025 mg/L (≈ 0.0578 µM) in experiment [7]; 1.6 mg/L (≈ 3.7 µM) in experiment [8]. Also, the MIC in experiment [9] came to 0.1 mg/L (≈ 0.231 µM); in [10] it was 0.1 mg/L (≈ 0.231 µM); in experiment [11] it was 0.05 mg/L (≈ 0.116 µM); in experiment [12], 0.1 mg/L (≈ 0.231 µM).
As for `CCN[C@H](C)[C@@H]1CCN(c2c(F)cc3c(=O)c(C(=O)O)cn(C4CC4)c3c2C(F)(F)F)C1`, the ED50 amounted to 2 mg/kg in experiment [1] and 0.8 mg/kg in experiment [6]. The MIC worked out at 3.1 mg/L (≈ 6.81 µM) in experiment [2]; 1.6 mg/L (≈ 3.51 µM) in [3]; 0.05 mg/L (≈ 0.11 µM) in [4]; 0.8 mg/L (≈ 1.76 µM) in [5]; 0.05 mg/L (≈ 0.11 µM) in [7]; 6.3 mg/L (≈ 13.8 µM) in [8]. Also, the MIC in experiment [9] worked out at 0.1 mg/L (≈ 0.22 µM); in experiment [10], 0.05 mg/L (≈ 0.11 µM); in [11] it was 0.1 mg/L (≈ 0.22 µM); in experiment [12] it was 1.6 mg/L (≈ 3.51 µM).
As to `CN[C@@H](C)[C@H]1CCN(c2cc3c(cc2F)c(=O)c(C(=O)O)cn3C2CC2)C1`, the MIC in experiment [2] was 3.1 mg/L (≈ 8.3 µM); in experiment [3], 0.8 mg/L (≈ 2.14 µM); in [4], 1.6 mg/L (≈ 4.28 µM); in experiment [5], 0.4 mg/L (≈ 1.07 µM); in experiment [7] it was 0.2 mg/L (≈ 0.536 µM); in experiment [8], 6.3 mg/L (≈ 16.9 µM). Besides, the MIC in experiment [9] is 0.8 mg/L (≈ 2.14 µM); in experiment [10], 0.4 mg/L (≈ 1.07 µM); in experiment [11], 0.4 mg/L (≈ 1.07 µM); in experiment [12] it was 0.4 mg/L (≈ 1.07 µM).
For `CCN[C@@H](C)[C@H]1CCN(c2cc3c(cc2F)c(=O)c(C(=O)O)cn3C2CC2)C1`, the MIC turned out to be 1.6 mg/L (≈ 4.13 µM) in experiment [2]; 0.8 mg/L (≈ 2.06 µM) in experiment [3]; 0.8 mg/L (≈ 2.06 µM) in experiment [4]; 0.4 mg/L (≈ 1.03 µM) in experiment [5]; 0.4 mg/L (≈ 1.03 µM) in experiment [7]; 12.5 mg/L (≈ 32.3 µM) in [8]. Moreover, the MIC in experiment [9] turned out to be 0.8 mg/L (≈ 2.06 µM); in [10], 0.4 mg/L (≈ 1.03 µM); in experiment [11] it was 0.4 mg/L (≈ 1.03 µM); in experiment [12], 0.4 mg/L (≈ 1.03 µM).
